Molecules are shown by their SMILES. Activity calls are given as the source filed them. The calls are words filed in the database; no cut-off is given here.

The first assay addresses T1, DNA repair protein RAD51 homolog 1 (Homo sapiens, UniProt Q06609).
T1 sequence (Q06609 whole entry): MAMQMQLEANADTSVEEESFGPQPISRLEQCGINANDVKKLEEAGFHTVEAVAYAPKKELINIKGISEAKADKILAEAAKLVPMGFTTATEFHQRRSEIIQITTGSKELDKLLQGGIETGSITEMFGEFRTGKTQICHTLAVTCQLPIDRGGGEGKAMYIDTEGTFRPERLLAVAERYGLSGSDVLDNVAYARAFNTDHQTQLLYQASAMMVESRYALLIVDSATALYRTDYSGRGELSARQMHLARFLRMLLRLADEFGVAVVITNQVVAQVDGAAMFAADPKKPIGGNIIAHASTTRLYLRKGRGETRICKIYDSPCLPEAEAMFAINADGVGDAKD
Put plainly: Inhibition of biotinylated BRC4 peptide binding to His-tagged human RAD51 expressed in Escherichia coli Rosetta(DE3) pLysS cells assessed as BRC4-RAD51 protein -protein interaction by competitive ELISA. The procedure, abridged: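 Biotinylated BRC4 peptide coated onto wells, washed with PBS/0.05% Tween-20, blocked with 1% BSA/PBST, then hybridized overnight with human RAD51. Compounds tested at 0.01–100 μM in triplicate with 1% DMSO constant. Bound RAD51 detected with anti-RAD51 and HRP secondary antibody, TMB colorimetric signal quenched with 1 M HCl. EC50 ± SD reported.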
As to `O=C(O)CCC(=O)N1N=C(c2c(O)nc3ccc(Cl)cc3c2-c2ccccc2)CC1c1ccco1` (racemic), the EC50 entry is given as “Not Active”.
In the case of `COc1ccc(C2CC(c3c(O)nc4ccc(Cl)cc4c3-c3ccccc3)=NN2C(=O)CCC(=O)O)cc1` (racemic), the EC50 entry is “Not Active”.
Take `CC(C)(C)c1ccc(C2CC(c3c(-c4ccccc4)c4cc(Cl)ccc4[nH]c3=O)=NN2C(=O)CCC(=O)O)cc1` (racemic): the EC50 entry is “Not Active”.
In the case of `NCCC(=O)N1N=C(c2c(-c3ccccc3)c3cc(Cl)ccc3[nH]c2=O)CC1c1ccc(F)cc1` (racemic), the EC50 result is given as “Not Active”.
Still for that read-out and setting: as for `CC(=O)N1N=C(c2c(-c3ccccc3)c3cc(Cl)ccc3[nH]c2=O)CC1c1ccco1` (racemic), the entry is “Not Active”; as for `CC(=O)N1N=C(c2c(-c3ccccc3)c3cc(Cl)ccc3[nH]c2=O)CC1c1ccc(C(F)(F)F)cc1` (racemic), “Not Active”; as for `NC(=O)CCC(=O)N1N=C(c2c(-c3ccccc3)c3cc(Cl)ccc3[nH]c2=O)CC1c1ccc(F)cc1` (racemic), “Not Active”.
Turning to `CCCn1ncc2cc(C3CC(c4c(-c5ccccc5)c5cc(Cl)ccc5[nH]c4=O)=NN3C(=O)CCC(=O)O)ccc21` (racemic), the EC50 entry is on record as “Not Active”.
On to `COc1ccc(C2CC(c3c(-c4ccccc4)c4ccccc4[nH]c3=O)=NN2C(=O)CCC(=O)O)cc1` (racemic), for which the EC50 entry is “Not Active”.
In the case of `COc1ccc(C2CC(c3c(-c4ccccc4)c4cc(Cl)ccc4[nH]c3=O)=NN2C(=O)CCC(=O)O)cc1F` (racemic), the EC50 entry is “Not Active”.
In the case of `O=C(O)CCC(=O)N1N=C(c2c(-c3ccccc3)c3ccccc3[nH]c2=O)CC1c1ccc(C(F)(F)F)cc1` (racemic), the EC50 entry was “Not Active”.
As to `O=C(O)CCC(=O)N1N=C(c2c(-c3ccccc3)c3ccccc3[nH]c2=O)CC1c1ccc(Br)cc1` (racemic), the EC50 entry was “Not Active”.
Turning to `O=C(O)CCC(=O)N1N=C(c2c(-c3ccccc3)c3ccccc3[nH]c2=O)CC1c1ccc(Cl)cc1` (racemic), the EC50 result is reported as “Not Active”.
With `O=C(O)CCC(=O)N1N=C(c2c(-c3ccccc3)c3cc(Cl)ccc3[nH]c2=O)CC1c1ccc2c(cnn2C2CCCCC2)c1` (racemic), the EC50 result is “Not Active”.
On the same count and under the same terms, as for `O=C(O)CCC(=O)N1N=C(c2c(-c3ccccc3)c3cc(Cl)ccc3[nH]c2=O)CC1c1ccc2nn(C3CCCCC3)cc2c1` (racemic), the entry is “Not Active”; as for `COC(=O)CCC(=O)N1N=C(c2c(-c3ccccc3)c3cc(Cl)ccc3[nH]c2=O)CC1c1ccc(F)cc1` (racemic), “Not Active”; as for `O=C(O)CCC(=O)N1N=C(c2c(-c3ccccc3)c3ccccc3[nH]c2=O)CC1c1ccc(F)cc1` (racemic), “Not Active”.
Regarding `O=C(O)CCC(=O)N1N=C(c2c(-c3ccccc3)c3ccccc3[nH]c2=O)CC1c1cccc(Br)c1` (racemic), the EC50 entry is reported as “Not Active”.
In the case of `CCCn1cc2cc(C3CC(c4c(-c5ccccc5)c5cc(Cl)ccc5[nH]c4=O)=NN3C(=O)CCC(=O)O)ccc2n1` (racemic), the EC50 entry was “Not Active”.
Consider `CS(=O)(=O)NCCC(=O)N1N=C(c2c(-c3ccccc3)c3cc(Cl)ccc3[nH]c2=O)CC1c1ccc(F)cc1` (racemic), for which the EC50 result is on record as “Not Active”.

For another assay, the target named is T2, DNA repair protein RAD51 homolog 1 (Homo sapiens) (UniProt Q06609).
T2 sequence (whole entry): T1 sequence (Q06609 whole entry)
As to the kind of experiment: Inhibition of RAD51 interaction in human BxPC3 cells assessed as inhibition of homologous recombination incubated for 5 hrs by RT-PCR analysis. It counts as cell-based. The procedure, abridged:
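Commercial two-plasmid recombination assay in BxPC-3 cells, with compound applied at different doses for 5 h simultaneously with plasmid transfection. Tested up to 40 μM, limited by solubility. Dose giving 50% HR inhibition estimated by polynomial regression.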
With `CC(=O)N1N=C(c2c(-c3ccccc3)c3cc(Cl)ccc3[nH]c2=O)CC1c1ccc(C(C)(C)C)cc1` (racemic), the inhibition entry was “inactive”.
Same read-out and setting: as for `CC(=O)N1N=C(c2c(-c3ccccc3)c3cc(Cl)ccc3[nH]c2=O)CC1c1ccc2c(ccn2C)c1` (racemic), the entry is “inactive”; as for `CCC(=O)N1N=C(c2c(-c3ccccc3)c3cc(Cl)ccc3[nH]c2=O)CC1c1ccc(Br)cc1` (racemic), “inactive”; as for `CCC(=O)N1N=C(c2c(-c3ccccc3)c3cc(Cl)ccc3[nH]c2=O)CC1c1ccc(Cl)cc1` (racemic), “inactive”.
In the case of `CCCn1ncc2cc(C3CC(c4c(-c5ccccc5)c5cc(Cl)ccc5[nH]c4=O)=NN3C(C)=O)ccc21` (racemic), the inhibition entry was “inactive”.
For the molecule `CCn1cc2cc(-c3ccc(C4CC(c5c(-c6ccccc6)c6cc(Cl)ccc6[nH]c5=O)=NN4C(=O)CCC(=O)O)cc3)ccc2n1` (racemic), the inhibition entry is “inactive”.
`Cn1ccc2cc(C3CC(c4c(-c5ccccc5)c5cc(Cl)ccc5[nH]c4=O)=NN3C(=O)CCC(=O)O)ccc21` (racemic): the inhibition entry is “inactive”.
With `O=C(O)CCC(=O)N1N=C(c2c(-c3ccccc3)c3cc(Cl)ccc3[nH]c2=O)CC1c1ccc(Br)cc1` (racemic), the inhibition result is “inactive”.

The test system of another assay is CAPAN-1. As to the kind of experiment: Induction of DNA damage in BRCA2 defective human Capan1 cells assessed as increase in gamma-H2AX labelling […] hrs by immunofluorescence microscopic analysis. It counts as functional, cell-based. A digest of the protocol: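 Cells exposed 48 h to 20 μM disruptor alone or with 10 μM olaparib, in medium with 0.6% DMSO. Nuclear γ-H2AX foci visualized by immunofluorescence and percentage of labeled nuclei scored. BxPC-3 (functional BRCA2) and Capan-1 (BRCA2-defective) cultures in RPMI 1640 with 10% FBS.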
As to `O=C(c1cc(Cc2n[nH]c(=O)c3ccccc23)ccc1F)N1CCN(C(=O)C2CC2)CC1`, the outcome was Active.

A further assay relates to BXPC-3. As to the kind of experiment: Antiproliferative activity against human BxPC3 cells after 72 hrs in presence of olaparib by CellTiter-Glo luminescent cell viability assay. Format: functional, cell-based. A digest of the protocol: (§1)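 BxPC-3 cells grown in RPMI 1640 with 10% FBS, penicillin/streptomycin and 2 mM glutamine. Disruptor given alone or with 10 μM olaparib in medium containing 0.6% DMSO, with the same DMSO in controls. Viability read at 72 h, measured alongside cell death.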
For the molecule `CC(=O)N1N=C(c2c(-c3ccccc3)c3cc(Cl)ccc3[nH]c2=O)CC1c1ccc(Cl)cc1` (racemic), the outcome was inactive.
Consider `CCC(=O)N1N=C(c2c(-c3ccccc3)c3cc(Cl)ccc3[nH]c2=O)CC1c1ccc(Br)cc1` (racemic), for which the result was inactive.
Consider `CCC(=O)N1N=C(c2c(-c3ccccc3)c3cc(Cl)ccc3[nH]c2=O)CC1c1ccc(Cl)cc1` (racemic), for which the outcome was inactive.
Regarding `CCCn1ncc2cc(C3CC(c4c(-c5ccccc5)c5cc(Cl)ccc5[nH]c4=O)=NN3C(C)=O)ccc21` (racemic), the outcome was inactive.
With `CCn1ccc2cc(C3CC(c4c(-c5ccccc5)c5cc(Cl)ccc5[nH]c4=O)=NN3C(=O)CCC(=O)O)ccc21` (racemic), the result was inactive.
With `O=C(O)CCC(=O)N1N=C(c2c(-c3ccccc3)c3cc(Cl)ccc3[nH]c2=O)CC1c1ccc(-c2ccc(Br)cc2)cc1` (racemic), the outcome was inactive.
Same read-out and setting: as for `O=C(O)CCC(=O)N1N=C(c2c(-c3ccccc3)c3cc(Cl)ccc3[nH]c2=O)CC1c1ccc(-c2ccc(F)cc2)cc1` (racemic), the entry is “inactive”; as for `O=C(O)CCC(=O)N1N=C(c2c(-c3ccccc3)c3cc(Cl)ccc3[nH]c2=O)CC1c1ccc(Br)cc1` (racemic), “inactive”.

The next assay relates to BXPC-3. As to the kind of experiment: Antiproliferative activity against human BxPC3 cells at 5 uM after 72 hrs in presence of olaparib by CellTiter-Glo luminescent cell viability assay. Format: functional, cell-based. A digest of the protocol: as §1
For the molecule `Cn1ccc2cc(C3CC(c4c(-c5ccccc5)c5cc(Cl)ccc5[nH]c4=O)=NN3C(=O)CCC(=O)O)ccc21` (racemic), the outcome was inactive.

The test system of another assay is BXPC-3. Put plainly: Antiproliferative activity against human BxPC3 cells at 20 uM after 72 hrs in presence of olaparib by CellTiter-Glo luminescent cell viability assay. It counts as functional, cell-based. The procedure, abridged: as §1
With `CCn1cc2cc(-c3ccc(C4CC(c5c(-c6ccccc6)c6cc(Cl)ccc6[nH]c5=O)=NN4C(=O)CCC(=O)O)cc3)ccc2n1` (racemic), the result was Active.

These data come from ChEMBL document CHEMBL4402564, “Synthetic Lethality in Pancreatic Cancer: Discovery of a New RAD51-BRCA2 Small Molecule Disruptor That Inhibits Homologous Recombination and Synergizes with Olaparib” (J Med Chem, 2020).
